Data as given in paper PMC9523306 (The Journal of Veterinary Medical Science, 2022).

What was measured:
Assay in all cases: Reverse transcription-PCR, right cerebral cortex
Assay type in all cases: in vivo, rat
Settings in all cases: retinoic acid + MCAO animals; 5 mg/kg intraperitoneally for four days before MCAO; ratio of PCR product intensity to β-actin intensity; mean ± S.E.M., n=5
[1] = test system: Adenosylhomocysteinase mRNA
Procedure, shortened: (§1)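 Male Sprague-Dawley rats (200–220 g). Test compound was given in PEG/0.9% NaCl/ethanol (70/20/10 by volume), and vehicle was solvent alone. The right MCA origin was occluded by intraluminal 4–0 nylon suture for 24 hr; shams had surgery without the suture. Total RNA from the right cortex (Trizol) was used, with 500 ng reverse-transcribed. PCR ran 28–30 cycles (94°C 30 sec, 54–56°C 30 sec, 72°C 1 min), then 1% agarose, UV, densitometry. Two-way ANOVA, Scheffe post-hoc.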

[2] = test system: Isocitrate dehydrogenase [NAD^+] subunit α mRNA
Procedure, shortened: as §1

[3] = test system: glycerol-3-phosphate dehydrogenase mRNA
Procedure, shortened: as §1

[4] = test system: Rab GDP dissociation inhibitor β mRNA
Procedure, shortened: as §1

Apolipoprotein A1 mRNA = test system: Apolipoprotein A1 mRNA
Procedure, shortened: as §1

[5] = test system: heat shock protein 60 mRNA
Procedure, shortened: as §1

CC1=C(/C=C/C(C)=C/C=C/C(C)=C/C(=O)O)C(C)(C)CCC1 [retinoic acid, Retinoic acid] was tested, and the “Adenosylhomocysteinase mRNA levels” value [1] was 1.28 ± 0.06, the “Isocitrate dehydrogenase [NAD^+] subunit α mRNA levels” value [2] was 1.36 ± 0.05 and the “Expression levels of glycerol-3-phosphate dehydrogenase mRNA” value [3] was 0.91 ± 0.02. The “Rab GDP dissociation inhibitor β mRNA levels” value [4] was 1.02 ± 0.02, the “Apolipoprotein A1 mRNA levels” value (Apolipoprotein A1 mRNA) was 1.13 ± 0.02 and the “Expression levels of heat shock protein 60 mRNA” value [5] was 0.95 ± 0.05.
